The source of these data is ChEMBL document CHEMBL4007413, “Replacing d-Glucosamine with Its l-Enantiomer in Glycosylated Antitumor Ether Lipids (GAELs) Retains Cytotoxic Effects against Epithelial Cancer Cells and Cancer Stem Cells” (J Med Chem, 2017).

Activity calls are given as the source filed them. The calls are words filed in the database; no cut-off is given here.

The test system of series [1] is MIA PaCa-2. Briefly: Cytotoxicity against human MIAPaCa2 cells assessed as decrease in cell viability after 48 hrs by MTS assay. In kind it is functional. To be noted: MIA PaCa-2, 48 h. A digest of the protocol:
(§1)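 Cells were seeded at equal numbers and, after 24 h, exposed to compounds (0–30 µM) for 48 h. MTS reagent (20% v/v) was then added for 1–4 h, and OD490 was read. Cell-free medium wells served as blanks. Media were DMEM/F12 + 10% FBS for BT-474; DMEM + 10% FBS for DU-145 and MDA-MB-231; and DMEM + 10% FBS + 2.5% horse serum for MiaPaCa-2. Values are mean ± SD, n=6.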

The test system of series [2] is DU-145. In words: Cytotoxicity against human DU145 cells assessed as decrease in cell viability after 48 hrs by MTS assay. To be noted: DU-145, 48 h. The class given is functional. A digest of the protocol: as §1
For orientation: Tetrazolium dyes change colour on reduction, which living cells bring about.

The test system of series [3] is BT-474. Briefly: Cytotoxicity against human BT474 cells assessed as decrease in cell viability after 48 hrs by MTS assay. The class given is functional. To be noted: BT-474, 48 h. In short, it runs like this:
as §1

Series [4] relates to MDA-MB-231. Briefly: Cytotoxicity against human MDA-MB-231 cells assessed as decrease in cell viability after 48 hrs by MTS assay. In kind it is functional. To be noted: MDA-MB-231, 48 h. A digest of the protocol: as §1
Series [5] has as its system BT-474. Briefly: Disruption of cancer stem cells spheroids derived from human BT474 cells at >=7.5 uM after 3 days by microscopic analysis. In kind it is functional, cell-based. In short, it runs like this:
(§2)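 Cancer stem cells were isolated from BT-474 by ALDH1 activity. Equal numbers were seeded in ultra-low-adhesion wells and grown to spheroids. Spheroids were then incubated with or without compounds for 3 days. Spheroid integrity was assessed by light microscopy (×10). Viability was measured in parallel by MTS.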

In another series the test system is Erythrocyte. Briefly: Induction of hemolysis in sheep erythrocytes at 30 uM after 30 mins by spectrophotometric analysis. The class given is functional, Ovis aries.
The nature of series [6]: Stability in bovine liver extracts assessed as bovine liver glycosidase mediated compound cleavage by TLC analysis. The class given is ADME, Bos taurus. The conditions noted are these: cattle. In short, it runs like this: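 A bovine liver glycosidase fraction in 0.05 M sodium citrate pH 5.0 was combined with 0.2 M citrate pH 4.4 buffer, substrate (30 mM stock) and Triton X-100 (10% stock) for solubilization. Controls were no enzyme and a β-D-glucose-based GAEL. After 1 h, methanol was added, the mixture was centrifuged, and the supernatant was analysed by TLC. Run in quadruplicate.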

The test system of series [7] is DU-145. In words: Induction of membrane lysis in human DU145 cells at 0.01% after 10 mins by EthD-1 staining based fluorescence microscopic analysis.
Series [8] concerns MIA PaCa-2. Briefly: Cytotoxicity against human MIAPaCa2 cells assessed as cell death at 2 to 25 times CC50 after 48 hrs by MTS assay. In kind it is functional. A digest of the protocol:
(§3)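 Equal numbers of cells were plated. After 24 h they were exposed to compounds (0–30 µM) for 48 h, then given MTS reagent (20% v/v) for 1–4 h. OD490 was read against cell-free blank wells; mean ± SD of 6 determinations. Media: BT-474 in DMEM/F12 + 10% FBS; DU-145, JIMT-1 and MDA-MB-231 in DMEM + 10% FBS; MiaPaCa-2 in DMEM + 10% FBS + 2.5% horse serum; PC-3 in F12K + 10% FBS; all with penicillin/streptomycin.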

Series [9] concerns DU-145. In words: Cytotoxicity against human DU145 cells assessed as cell death at 2 to 25 times CC50 after 48 hrs by MTS assay. The class given is functional. In short, it runs like this:
as §3

Series [10] concerns BT-474. In words: Cytotoxicity against human BT474 cells assessed as cell death at 2 to 25 times CC50 after 48 hrs by MTS assay. In kind it is functional. A digest of the protocol: as §3
Series [11] relates to MDA-MB-231. Briefly: Cytotoxicity against human MDA-MB-231 cells assessed as cell death at 2 to 25 times CC50 after 48 hrs by MTS assay. In kind it is functional. A digest of the protocol:
as §3

In a further series the test system is PC-3. Briefly: Cytotoxicity against human PC3 cells assessed as cell death at 2 to 25 times CC50 after 48 hrs by MTS assay. In kind it is functional. A digest of the protocol:
as §3

Series [12] relates to JIMT-1. In words: Cytotoxicity against human JIMT1 cells assessed as cell death at 2 to 25 times CC50 after 48 hrs by MTS assay. The class given is functional. In short, it runs like this:
as §3

The test system of series [13] is BT-474. Briefly: Disruption of cancer stem cells spheroids derived from human BT474 cells at 20 uM after 3 days by microscopic analysis. In kind it is functional, cell-based. A digest of the protocol: as §2
Series [14] deals with BT-474. In words: Cytotoxicity against cancer stem cells derived from human BT474 cells assessed as cancer stem cell death at 7.5 uM after 3 days by MTS assay. In kind it is functional. In short, it runs like this:
(§4)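 CSCs were isolated from BT-474 using ALDH1 activity as the stemness marker. They were grown in ultra-low adhesion wells for 4 days to form spheroids. Spheroids were then exposed to compounds (0–20 µM) for 3 days. Viability was read by MTS assay and expressed as % of untreated control.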

For series [15], the system named is BT-474. Briefly: Cytotoxicity against cancer stem cells derived from human BT474 cells assessed as cancer stem cell death at 20 uM after 3 days by MTS assay. The class given is functional. A digest of the protocol: as §4
In series [16] the test system is DU-145. Briefly: Cytotoxicity against human DU145 cells assessed as decrease in cell viability up to 8 uM after 48 hrs in absence of pan-caspase inhibitor QVD-OPh by MTS assay. The class given is functional, cell-based. A digest of the protocol:
(§5)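 DU-145 and JIMT-1 cells (DMEM + 10% FBS) were treated with compounds with or without the pan-caspase inhibitor QVD-OPh (40 µM). Viability was read by MTS: cells were seeded, treated 24 h later for 48 h, given MTS (20% v/v) for 1–4 h, and read at OD490 against cell-free blanks.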

For series [17], the system named is DU-145. Briefly: Cytotoxicity against human DU145 cells assessed as decrease in cell viability up to 8 uM after 48 hrs in presence of pan-caspase inhibitor QVD-OPh by MTS assay. The class given is functional, cell-based. In short, it runs like this:
as §5

The subject of series [18] is JIMT-1. Briefly: Cytotoxicity against human JIMT1 cells assessed as decrease in cell viability up to 8 uM after 48 hrs in presence of pan-caspase inhibitor QVD-OPh by MTS assay. In kind it is functional, cell-based. A digest of the protocol: as §5
For series [19], the system named is JIMT-1. Briefly: Cytotoxicity against human JIMT1 cells assessed as decrease in cell viability up to 8 uM after 48 hrs in absence of pan-caspase inhibitor QVD-OPh by MTS assay. In kind it is functional, cell-based. A digest of the protocol: as §5

As for `CCCCCCCCCCCCCCCCOC[C@H](CO[C@@H]1O[C@H](CO)[C@@H](O)[C@H](O)[C@H]1N)OC`, the CC50 with MIA PaCa-2 [1], in the series with DU-145 [2], in the series on BT-474 [3] and with MDA-MB-231 [4] was 6.5 to 13 µM throughout. Besides, in the series on BT-474 [5], the result was Active. The compound further showed an Activity in the series on Erythrocyte of less than 5%. Besides, in series [6], the Stability result is listed as “Stable”.
For `CCCCCCCCCCCCCCCCOC[C@H](CO[C@H]1O[C@H](CO)[C@@H](O)[C@H](O)[C@H]1N)OC`, the CC50 with MIA PaCa-2 [1], in the series on DU-145 [2], with BT-474 [3] and with MDA-MB-231 [4] was 6 to 10.5 µM in each case.
As to `CC(C)(C)CC(C)(C)c1ccc(OCCOCCOCCOCCOCCOCCOCCOCCOCCOCCO)cc1`, in the series on DU-145 [7], the outcome was Active.
Regarding `COc1cccc2c1C(=O)c1c(O)c3c(c(O)c1C2=O)C[C@@](O)(C(=O)CO)C[C@@H]3O[C@H]1C[C@H](N)[C@H](O)[C@H](C)O1.Cl` [DOXORUBICIN HYDROCHLORIDE], the Activity with MIA PaCa-2 [8], in the series with DU-145 [9], in the series on BT-474 [10], in the series with MDA-MB-231 [11], in the series with PC-3 and in the series with JIMT-1 [12] was less than 90% throughout. Also, the Activity in the series with BT-474 [14] came out at 75%; in the series on BT-474 [15], 72%. For the same compound, the result in the series with BT-474 [13], with DU-145 [17] and with JIMT-1 [18] was inactive. Further, the result with DU-145 [16] and with JIMT-1 [19] was Active.

Broadly, the CC50 is the concentration that lowers cell viability or growth by half.
